Screening data as filed in PubChem.
Shown are actives, neighbours in structure and some others; about 5.4% of the full set was active somewhere.
DAT uptake mod = human DAT dopamine uptake with cocaine, either direction | B-score at 10 µM | LLC-PK1 hDAT cells, [14C]-dopamine uptake with cocaine IC80; actives deviate in either direction | Q01959 | 110,000 compounds, 1.3% hits;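 active = Z score or B-score, a plate-position-corrected score, falls beyond the plate's 99.7% confidence bounds, in either direction; inactive = both scores lie inside the 99.7% bounds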
Target sequence (Q01959 whole entry, looked up): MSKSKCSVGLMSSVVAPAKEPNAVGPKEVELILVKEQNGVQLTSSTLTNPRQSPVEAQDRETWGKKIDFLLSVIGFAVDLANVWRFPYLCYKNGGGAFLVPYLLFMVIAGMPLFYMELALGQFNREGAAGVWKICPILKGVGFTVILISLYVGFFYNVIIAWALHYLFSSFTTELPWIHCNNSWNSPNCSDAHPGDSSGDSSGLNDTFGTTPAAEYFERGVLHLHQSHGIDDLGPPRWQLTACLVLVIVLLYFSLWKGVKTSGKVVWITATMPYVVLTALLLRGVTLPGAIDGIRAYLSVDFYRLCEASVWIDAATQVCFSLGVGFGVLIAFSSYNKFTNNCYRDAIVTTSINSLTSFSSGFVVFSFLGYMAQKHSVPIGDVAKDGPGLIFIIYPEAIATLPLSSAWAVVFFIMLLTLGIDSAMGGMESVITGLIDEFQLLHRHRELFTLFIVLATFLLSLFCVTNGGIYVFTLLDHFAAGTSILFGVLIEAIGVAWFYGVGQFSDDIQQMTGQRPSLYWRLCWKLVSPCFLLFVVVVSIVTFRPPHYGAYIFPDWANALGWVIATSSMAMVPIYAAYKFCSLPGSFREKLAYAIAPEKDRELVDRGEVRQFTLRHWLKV
EphB4 antag = antagonists of human EphB4-ephrin-B2 interaction; P54760; EphB4 LBD / TNYL-RAW-Alexa532 peptide, fluorescence polarization; inhibition, % at 7 µM; 97,000 compounds, 0.15% hits; AID 720;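 active = inhibition above the screen-wide mean inhibition plus 3 SD, cut at about 15% in these data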
HIV Rev-RRE inh = HIV Rev-RRE protein-RNA interaction inhibition; P05866; Rev peptide-RRE RNA binding, FRET; inhibition, % at 8 µM; 97,000 compounds, 0.79% hits;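 active = inhibition above the screen-wide mean plus 3 SD, cut at about 35% in these data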
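Test system – labelled RRE RNA duplex and labelled Rev peptide · Signal – fluorescein-to-Cy5 FRET, 480 nm excitation · Evaluation – % inhibition of FRET ratio versus controls · Benchmarks – DMSO low control, neomycin B high control · Incubation – 5 min RNA-compound premix plus 15 min binding step, 25 °C · Medium – HEPES pH 7.5 salt buffer with EDTA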
Cav32 inh = blocks human Cav3.2 T-type calcium channel; B-score at 10 µM; Cav3.2-expressing cells, Fluo-4 calcium fluorescence FDSS; stronger effect = lower value; 100,000 compounds, 4% hits; AID 449739; O95180;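 active = single-dose well whose peak fluorescence ratio is a statistical outlier from its plate by either plate-standardised score or position-corrected B-score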
Hits are given with their value; - = inactive; . = no result shown; [ ] = remark or other dose.

SMILES | DAT uptake mod | EphB4 antag | HIV Rev-RRE inh | Cav32 inh
Cc1ccc(/C(O)=C2\C(=O)C(=O)N(c3cc(C)on3)C2c2cccc(Br)c2)cc1 (stereo unspecified) | - | - | - | -3.7
COC(=O)CN1C(c2ccccc2)=Nc2ccc(Cl)cc2C1c1ccccc1 (stereo unspecified) | - | - | - | -6.71
Cc1cc(C)c(Cc2c(C)nc3c(C(=O)NCc4ccco4)cnn3c2C)c(C)c1 | - | - | - | -
Cc1oc(CC(C)C)cc1C(=O)Nc1cccc2ccccc12 | -6.94 | - | - | -
O=C(COC(=O)C1(c2ccc(F)cc2)CCCC1)NC1CC1 | - | - | - | -
Nc1ccc(C(=O)N/N=C/c2ccccc2)cc1 | - | - | - | -5.08
Cc1ccc(C(=O)NCc2ccc3c(c2)OCO3)cc1S(=O)(=O)N1CCCCC1 | - | - | - | -7.43
CCCNC(=O)C1CC(c2cccc(F)c2)=NO1 (stereo unspecified) | - | . | . | -
COc1ccc(C2/C=C\CN(C(=O)C3CCCC3)[C@H](Cc3ccccc3)C(=O)N2Cc2ccc(F)cc2)cc1 (stereo partly specified) | - | . | . | -
Cc1cc(C)c(C)c(S(=O)(=O)N2C(=S)NC(=O)C2C(C)C)c1C (stereo unspecified) | - | - | - | -
O=C1N[C@@H](Cc2cn(S(=O)(=O)c3ccc(F)cc3)c3ccccc23)C(=O)N[C@H]1Cc1ccccc1 | - | . | . | -
CCC(C)NC(=O)Cn1nc([N+](=O)[O-])c(Cl)c1C (stereo unspecified) | - | - | - | -
COC(=O)C1Sc2[nH]c(=O)sc2C(c2ccc(Cl)cc2)C1C(=O)OC (stereo unspecified) | - | - | - | .
CC1CCc2nn(CC(=O)NCCC3=CCCCC3)cc2C1 (stereo unspecified) | 7.5 | . | . | -
CCc1ccc(OCC(=O)NC(=S)Nc2ccc(S(=O)(=O)NC3CCCCC3)cc2)cc1 | - | - | - | -
CCOc1ccc(C(=O)Nc2c3c(nn2C(C)(C)C)CSC3)cc1OCC | - | - | - | -3.33
O=c1[nH]c2ccc(Cl)cc2c(-c2ccccc2)c1SC(=S)N1CCCCC1 | 3.4 | - | - | -
CC1CCCN(Cc2c(O)ccc3c(=O)c(-c4nc5ccccc5s4)c(N)oc23)C1 (stereo unspecified) | 2.5 | - | - | -
O=C(NCc1ccco1)C(c1ccccc1)N(CC1CCCO1)C(=O)Cn1nnc2ccccc21 (stereo unspecified) | - | - | - | .
COc1ccccc1CNC(=O)c1cnc2ccccn2c1=O | 3.51 | . | . | -
FC(F)(F)C(Oc1nc(NC2CCCCC2)nc(N2CCOCC2)n1)C(F)(F)F | - | - | - | -4.86
CSc1nc2ccc(S(=O)(=O)NC3CCCCC3)cc2s1 | . | - | - | .
Cn1c(Cn2c(=O)sc3ccccc32)nnc1SCC(=O)NC1CCCC1 | 7.6 | . | . | -
S=C1NCCc2ccc(Cl)cc2C1c1ccccc1 (stereo unspecified) | - | - | - | -
N#Cc1cc(C#N)c(N2CCN(c3ccccn3)CC2)nc1N | - | - | - | -
SMILES | DAT uptake mod | EphB4 antag | HIV Rev-RRE inh | Cav32 inh
COC(=O)c1sccc1NC(=O)c1ccc(OC)c(OC)c1 | - | - | - | -
CCN(CC)c1ccc(C2C(C(=O)OC(C)C)C(=O)CC(C)(O)C2C(=O)OC(C)C)cc1 (stereo unspecified) | - | - | - | -5.67
CCOc1ccc(C2NC(=O)NC(C)=C2C(=O)OC)cc1C (stereo unspecified) | - | - | - | -
CCCCOc1cccc(C(=O)NNC(=S)NC2CCCCC2)c1 | - | - | - | -5.8
O=C(CCc1c[nH]c2ccccc12)NCc1ccc2c(c1)OCO2 | - | - | - | -
CCOc1ccc(S(=O)(=O)N2c3ccccc3CC2C)cc1 (stereo unspecified) | -2.7 | - | - | -3.6
COc1ccc(S(=O)(=O)NCc2ccco2)c2ccccc12 | - | . | . | -4.22
NC(=O)c1ccccc1NS(=O)(=O)c1cccs1 | -3.2 | - | - | -
Cn1cc(SCC(=O)Nc2ccc3c(c2)OCO3)c2ccccc21 | - | - | - | -
CCC(=O)N1CCN(c2ccccc2NC(=O)COc2cc(C)ccc2C(C)C)CC1 | - | - | - | -7.05
COc1ccc(S(=O)(=O)Nc2cc(C)c(O)c(S(=O)(=O)c3ccccc3)c2)cc1 | - | . | . | -5.1
O=C(CCNS(=O)(=O)c1ccc(Br)s1)NC1CCCC1 | - | - | - | -
Cc1ccc(/C(N)=N/OC(=O)N2CCOCC2)cc1 | - | - | - | -
COC(=O)c1ccc(NC(=O)C2CC(=O)N(c3ccc(C)cc3)C2)cc1 (stereo unspecified) | - | - | - | -
C/C(=N\NC(=O)c1ccccc1O)c1c(O)cc(C)oc1=O | - | - | - | -
C=CCOC(=O)C1=C(C)NC(SCC)=C(C#N)C1c1ccc(Cl)cc1 (stereo unspecified) | - | - | - | -7.5
CCC(CC)c1nnc(NC(=O)C2COc3ccccc3O2)s1 (stereo unspecified) | - | - | - | -3.92
O=C(c1c[nH]c2ccc(S(=O)(=O)N3CCC4(CC3)OCCO4)cc2c1=O)N1CCOCC1 | - | 17 | - | -
COc1ccc(Nc2nnc(SCC(=O)c3cc(C)n(CC4CCCO4)c3C)s2)cc1 (stereo unspecified) | - | - | - | -
CCOC(=O)C1CCN(C(=O)CCCN2C(=O)c3ccccc3C2=O)CC1 | - | - | - | .
CCCn1c(NC(=O)C2COc3ccccc3O2)nc2ccccc21 (stereo unspecified) | - | 17 | - | -
CC(NC(=O)C(NC(=O)C1CCCN1C(=O)OC(C)(C)C)C(C)C)C(N)=O (stereo unspecified) | - | - | - | -
COCC(=O)n1nc(-c2ccc(Cl)cc2)nc1NCc1ccc(F)cc1 | - | - | - | -
COC(=O)C1=C(CSc2nc3c(cc2C#N)CN(C)CC3)OC(N)=C(C#N)C1c1ccc(F)cc1 (stereo unspecified) | - | - | 65 | -
O=S(=O)(N/N=C/c1cn(Cc2ccccc2)c2ccccc12)c1ccccc1 | - | - | - | -
SMILES | DAT uptake mod | EphB4 antag | HIV Rev-RRE inh | Cav32 inh
COc1cc([C@@H]2[C@H]3CNCC=C3C(C#N)=C(N)C2(C#N)C#N)ccc1OC(C)C | - | - | 49.9 | -
Cc1ccc(-n2c(O)c(C=Nc3ccc4c(c3)OCO4)c3ccccc3c2=O)cc1C | - | - | - | -
Cc1nc2c(-c3ccc(F)cc3)c(C)nn2c(C)c1CCC(=O)N1CCC(Cc2ccccc2)CC1 | - | - | - | -6.2
Cc1cccc(C)c1OCC(=O)N/N=C/c1ccc2c(c1)OCO2 | - | - | - | -
CCCC(=O)NC(Nc1cccc(C(F)(F)F)c1)C(Cl)(Cl)Cl (stereo unspecified) | - | - | - | -5
CC1CC(C)CN(C(=O)c2ccc3c(c2NCCO)C(=O)c2ccccc2C3=O)C1 (stereo unspecified) | - | - | - | -
Cc1[nH]n2c(=O)c3c(nc2c1-c1ccccc1)CCC3 | - | - | - | -
O=C(NCc1ccc2c(c1)OCO2)C1CC(c2ccccc2O)=NO1 (stereo unspecified) | - | - | - | -
NC1=CC(=O)c2cccc3cccc1c23 | - | - | 56 | -
Cc1ccc(-c2cc(C(=O)NCc3ccc4c(c3)OCO4)no2)cc1 | - | - | - | -
